The source of these data is PMC6714550 (Investigational new drugs, 2018).

Read-outs that look alike come from different tables or passages of the source.

The test system of data set [1] is advanced GIST. The conditions noted are these: cited from earlier work.
Data set [2] can be described thus: Plasma pharmacokinetics, cycle 1. It counts as in vivo, human. The gist of the method:
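Patients with advanced GIST took an oral pan-FGFR kinase inhibitor (test compound) once daily at escalating dose levels (25–125 mg), with a second oral tyrosine kinase inhibitor at 400 mg once daily, in 28-day cycles. Blood was sampled at prespecified cycle 1 timepoints. Plasma parent drug, partner drug and its active metabolite were measured by validated LC-MS/MS.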

Data set [3] concerns patients with imatinib refractory advanced GIST. The experiment in a line: Safety and tolerability, DLT and MTD. The conditions noted are these: schedule A, in combination with 400mg of imatinib.
Where [4] appears, read: second and third line options in GIST.
Where [5] appears, read: dose level −1 (BGJ398 50mg qd, imatinib 400mg qd), day 1, n=1.

The term Tmax denotes the time at which the peak concentration occurs.

As for `CCN(CC)CCNC(=O)c1c(C)[nH]c(/C=C2\C(=O)Nc3ccc(F)cc32)c1C` [sunitinib], in data set [1] (setting [4]), the “median PFS” value was 4–6 months and the response rate is listed as 4–7%.
In the case of `CNC(=O)c1cc(Oc2ccc(NC(=O)Nc3ccc(Cl)c(C(F)(F)F)c3)c(F)c2)ccn1` [regorafenib], in data set [1] (setting [4]), the “median PFS” value is recorded as 4–6 months and the response rate is listed as 4–7%.
Consider `CCN1CCN(c2ccc(Nc3cc(N(C)C(=O)Nc4c(Cl)c(OC)cc(OC)c4Cl)ncn3)cc2)CC1` [BGJ398], for which the “AUC (0–24h)” value in data set [2] (dose level 1 (BGJ398 75mg qd, imatinib 400mg qd), day 1, n=9, mean) is recorded as 487 (32 – 1153) h x ng/mL; in data set [2] (dose level 2 (BGJ398 100mg qd, imatinib 400mg qd), day 1, n=1) it was 309 h x ng/mL; in data set [2] (setting [5]), 25 h x ng/mL. For the same compound, the Tmax in data set [2] (setting [5]) worked out at 4 h; in data set [2] (human, plasma, oral), 5 h. In data set [3], the “maximum tolerated dose (dose level −1)” value is 50 mg.
Turning to `Cc1ccc(NC(=O)c2ccc(CN3CCN(C)CC3)cc2)cc1Nc1nccc(-c2cccnc2)n1` [imatinib], in data set [1] (first-line, advanced GIST), the objective response rate entry is “approximately 50%” and the “overall disease control rate” value is on record as 80%. In data set [1] (following initiation of imatinib therapy), the “median progression free survival” value is reported as 20–24 months. In data set [1] (imatinib re-challenge), the “median PFS” value is recorded as 1.8 months and the “median PFS, 95% CI” value was 1.7–3.6 months.
`Cc1ccc(NC(=O)c2ccc(CN3CCNCC3)cc2)cc1Nc1nccc(-c2cccnc2)n1` [CGP 74588]: the “Concentration of metabolite day 1 24hr” value is on record as 149 (56 – 395) ng/mL in data set [2] (dose level 1 (BGJ398 75mg qd, imatinib 400mg qd), n=9, mean); 1040 ng/mL in data set [2] (dose level 2 (BGJ398 100mg qd, imatinib 400mg qd), n=1); 54 (26 – 84) ng/mL in data set [2] (dose level −1 (BGJ398 50mg qd, imatinib 400mg qd), n=3, mean); 131 (67 – 209) ng/mL in data set [2] (dose level −2 (BGJ398 25mg qd, imatinib 400mg qd), n=3, mean).
